Bioassay records as filed in PubChem.
DTT redox prof = compounds producing H2O2 with reducing agent – biochemical, NIH compound library profiling, artefact control for MLSCN library redox annotation, primary screen | hit rate 0.03% among 200,000 | activation, % at 10 µM | DTT-dependent redox cycling H2O2, phenol red/HRP absorbance; 100% = 100 µM peroxide control, 0% = buffer;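 active means activation of at least 50% relative to the plate's high and low controls in the primary single-dose screen; inactive means activation below 50%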;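 further: compound incubated with DTT at 0.8 mM final as the reducing agent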
b-catenin transl = beta-catenin nuclear translocation modulation | nuclear translocation activity, % at 5 µM | AID 1665 | HeLa beta-catenin nuclear translocation, immunofluorescence imaging | hit rate 0.3% among 190,000;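 active means nuclear translocation activity above 50% at 5 µM, with a well cell count of 50 or more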;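 further: per-cell ratio of nuclear to cytoplasmic median beta-catenin stain intensity; plate controls were DMSO negative control for no effect and GSK-3 inhibitor IX positive control for full effect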
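Technique: fluorescence imaging of beta-catenin antibody stain plus DAPI / Material: human HeLa cell line / Incubation: compound treatment 24 h, 37°C, 5% CO2 / Read-out basis: % activation of per-cell nuclear versus cytoplasmic median beta-catenin signal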
ROMK primary = modulates human ROMK potassium channel activity; Tet-inducible ROMK, thallium flux fluorescence; actives lie on both sides; hit rate 2% among 130,000; B-score at 10 µM; P48048;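 active means signal ratio slope over the read window, or its plate-corrected B-score, at least 3 SD from the plate mean, either direction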;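 further: B-score of the F/F0 ratio slope over 7 to 12 s after thallium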
Target sequence (P48048 whole entry, looked up): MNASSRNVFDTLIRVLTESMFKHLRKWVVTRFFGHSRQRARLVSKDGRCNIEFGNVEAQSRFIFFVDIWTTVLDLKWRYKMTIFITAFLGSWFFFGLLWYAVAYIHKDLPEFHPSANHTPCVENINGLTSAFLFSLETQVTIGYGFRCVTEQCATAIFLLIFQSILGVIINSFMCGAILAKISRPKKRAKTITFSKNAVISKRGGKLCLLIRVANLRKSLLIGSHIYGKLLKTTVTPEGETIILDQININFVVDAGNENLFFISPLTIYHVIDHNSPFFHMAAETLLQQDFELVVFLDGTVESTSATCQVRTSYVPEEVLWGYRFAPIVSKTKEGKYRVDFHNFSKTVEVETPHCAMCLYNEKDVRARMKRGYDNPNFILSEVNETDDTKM
KCC2 mod = modulates chloride dependent transport by human KCC2 | KCC2 cells, thallium flux FluoZin-2 fluorescence | B-score of Tl+ flux slope (higher = more flux/activation; lower = inhibition) at 10 µM | hit rate 2.2% among 190,000 | AID 1456 | Q9H2X9;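 active means thallium flux slope and its plate-corrected score both differing from the plate sample mean at a set confidence after two filtering rounds, in either direction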;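 further: slope of fluorescence scaled to starting intensity during 10 to 20 s after thallium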
MT stabilize HCS = microtubule stabilization, imaging screen. HeLa tubulin immunostaining HCS, 24 h; share of cells brighter than vehicle mean+2SD. % tubulin-high responders, % at 10 µM. hit rate 0.83% among 200,000. AID 2205;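 active means plate Z-score above 3 for both tubulin-high and condensed-nucleus cell shares, with cell loss under 80%, at 10 µM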;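 further: anti alpha tubulin signal scored within the nucleus-defined area of each cell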
ROMK hit retest = retested hit modulating human ROMK potassium channel; normalized thallium flux (F/F0 slope) at 10 µM; ROMK thallium flux, fluorescence ratio; hits give low values; hit rate 54% among 3,000; shares compounds with ROMK primary;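 active means Flux at 10 µM at least 3 SD below or above vehicle control mean in one or both replicates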
The depositor's hits bear a star; i = inactive; / = no result shown. Shown are actives, neighbours in structure and some others; about 3.7% of the full set was active somewhere.

SMILES | DTT redox prof | b-catenin transl | ROMK primary | KCC2 mod | MT stabilize HCS | ROMK hit retest
COc1ccccc1-c1ccc(/C=C2\C=CC(=O)O2)o1 | / | 0 | / | i | / | 0.044*
COc1ccc(NS(=O)(=O)c2c(F)cc(F)c(Cl)c2F)cc1S(=O)(=O)N1CCCCC1 | 0 | 0 | -0.83 | -0.76 | 8 | /
O=C(CSc1nc2ccccc2c(=O)n1Cc1ccco1)NCCN1C(=O)CSC1=O | / | 0 | / | 0.024 | / | /
CCCC(C(=O)NCc1ccco1)N(C(=O)CNS(=O)(=O)c1ccccc1)c1ccccc1OC (stereo not drawn) | 0 | 8 | -4.2* | / | 2 | 0.058*
O=C(/C=C/c1cccs1)c1ccc(N2CCOCC2)cc1 | -1 | 0 | 2.5* | -0.26 | 3 | 0.076
CC(C)c1cc(=O)oc2c3c4c(cc12)CCCN4CCC3 | -2 | -4 | / | i | 5 | 0.054*
CN(C)CCN1C(=O)C(O)=C(C(=O)c2ccco2)C1c1ccccc1F (stereo not drawn) | 3 | / | / | / | 2 | 0.076
CCCCCC1=NN2C(=O)CC(=O)N=C2S1 | / | 1 | / | -0.39 | / | /
CCN(CC)S(=O)(=O)c1ccc(OC(C)C)c(NC(=O)c2c3c(nc4ccccc24)CCN(Cc2ccccc2)C3)c1 | 0 | -4 | -3* | -0.33 | 3 | 0.059*
CCn1c(=O)n(CC(=O)Nc2ccc(F)cc2)c(=O)c2ccccc21 | -1 | 0 | 2.5 | 1.3 | 2 | /
Nc1cccc2nsnc12 | / | 2 | / | -1.8 | / | /
C=CCn1c(N)c(C(=O)NCC2CCCO2)c2nc3ccccc3nc21 (stereo not drawn) | 1 | 2 | / | / | 3 | 0.066*
Cc1cccc(Cn2nc(C)cc2NC(=O)CCCn2ccc([N+](=O)[O-])n2)c1 | -1 | 1 | / | -0.95 | 7 | /
COc1ccc(CCNC(=O)c2ccc(-c3ccc([N+](=O)[O-])cc3)o2)cc1OC | 1 | 1 | / | -0.96 | 2 | 0.075
CCOC(=O)N1CCN(C(=O)c2ccc3c(=O)n(CCC4=CCCCC4)c(=S)[nH]c3c2)CC1 | -1 | -1 | -0.028 | / | 4 | /
Cn1cc(Br)c(C(=O)Nc2ncc(Br)s2)n1 | -1 | 0 | -0.46 | -1.2 | 3 | /
Cc1ccc(NC(=O)CSC(C)C(=O)NCCc2ccccn2)cc1 (stereo not drawn) | 1 | 2 | -2.8* | -0.73 | 4 | 0.072
Cc1ccc(C(=O)NCCNS(C)(=O)=O)cc1 | -1 | -3 | -0.34 | -0.024 | 4 | /
CCOC(=O)Cc1nnc(Nc2cc(C)ccc2C)c2ccccc12 | -2 | 2 | -0.16 | -0.65 | 2 | /
CCc1ccc(OCc2n[nH]c(=S)n2C(C)CCCC(C)C)cc1 (stereo not drawn) | -2 | -3 | 0.096 | 1.4 | 3 | /
CCOc1cc2[nH]c(=S)n(CCOC)c(=O)c2cc1OCC | -1 | / | -0.022 | 0.014 | 4 | /
CC(C)CC(NC(=O)c1ccccc1)C(=O)N/N=C/c1ccco1 (stereo not drawn) | 0 | / | 0.96 | 0.005 | 2 | 0.086
CCOC(=O)Cn1nnnc1C(CC)N(Cc1cccs1)Cc1cc2cc(C)ccc2[nH]c1=O (stereo not drawn) | 0 | -2 | -4* | -0.25 | 6 | 0.072
CCCN(CCC)C(=O)c1cc2c(=O)[nH]c3ccc(C)cc3c2s1 | -1 | 4 | -4.2* | -1 | 5 | 0.073
C=CCn1c(SCc2ccc(C(=O)Nc3nccs3)cc2)nnc1-c1ccc(C)c(Cl)c1 | 1 | -2 | / | 0.085 | 3 | 0.073
SMILES | DTT redox prof | b-catenin transl | ROMK primary | KCC2 mod | MT stabilize HCS | ROMK hit retest
NC(N)=Nc1nc(-c2ccccc2)c2cc(F)ccc2n1 | -2 | -2 | -3.7* | 0.78 | 3 | 0.06*
O=C(Cc1n[nH]c(=O)c2ccccc12)NC(c1ccccc1)c1ccccc1 | / | 0 | / | 0.59 | / | /
CCOC(=O)C(C)Oc1cccc2c(=O)n(CC(=O)NCc3ccco3)ccc12 (stereo not drawn) | 0 | 73* | / | 0.014 | 10 | 0.086
COc1ccccc1/C=C/C=N/N1CCN(Cc2cccc3ccccc23)CC1 | -3 | 0 | 0.42 | 0.79 | 3 | /
CN1CCN(CCCN2c3ccccc3Sc3ccc(Cl)cc32)CC1 | 0 | -1 | / | 0.0045 | 5 | 0.048*
C=CCNC(=O)COc1c(C)ccc(C)c1C | -1 | -4 | -0.044 | / | 5 | /
O=C(C1CCCN(S(=O)(=O)c2cccc3cccnc23)C1)N1CCN(c2ccc(F)cc2)CC1 (stereo not drawn) | -3 | 2 | / | / | 8 | 0.071
OCCN1CCN(CC(O)COc2ccc(C34CC5CC(CC(C5)C3)C4)cc2)CC1 (stereo not drawn) | 2 | 32 | -0.97 | 1.6 | 8 | /
